Hits are enriched below; roughly 3.2% of the tested compounds scored in any of these assays.
Ecoli rRNA inh: selective bacterial rRNA inhibition in E. coli. GFP signal change (wild-type ribosome), % (concentration not given with the values). E. coli WT GFP vs humanized-ribosome RFP mutants, fluorescence, 24 h; stronger effect = lower value; DMSO median 0, no signal -100. 350,000 compounds, 1.6% hits;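 active means significant combined selectivity score with lowered wild-type GFP, culture density cut under 30%, mutant RFP and density less affected; inactive means any of these conditions unmet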
S100A4 inh HTS: inhibitors of human S100A4 binding to myosin IIA peptide. S100A4/TAMRA-MyoIIA peptide fluorescence polarization. 360,000 compounds, 0.14% hits. inhibition, % at 10.7 µM. P26447;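 active means mean inhibition of at least 70% across replicates, with every replicate also reaching that level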
Target sequence (P26447 whole entry, looked up): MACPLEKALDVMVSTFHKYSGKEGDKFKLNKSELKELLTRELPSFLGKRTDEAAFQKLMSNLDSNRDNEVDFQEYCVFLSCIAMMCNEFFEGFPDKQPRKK
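Material: S100A4 monomer protein / Buffer or medium: 50 mM HEPES pH 7.2, 10 mM CaCl2, 100 mM KCl / Times: 5 min incubation before reading / Benchmarks: neutral control DMSO, positive control TFP / Reagent: labelled myosin peptide probe, 5 nM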
DENV2 CPE: protects cells from dengue virus 2 cytopathic effect; DENV2-infected cells, cytopathic effect rescue, plate reader; CPE inhibition, % at 9.99 µM; 350,000 compounds, 1.7% hits; in the data active means CPE inhibition above about 20%, passing the limit was not always enough; tested in BHK-21 cells;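 further: 0% = median of neutral control wells and 100% = median of positive control wells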
Cneo AK release: Cryptococcus neoformans lysis via adenylate kinase release. C. neoformans lysis, adenylate kinase release luminescence, 4 h; normalised: neutral wells 0, clomiphene wells 100. lysis activity, % at 15 µM. 360,000 compounds, 0.2% hits;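 active means mean lysis activity across replicates of at least 80%, whatever share of replicates individually reach that level; inactive means mean lysis activity below 80%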
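Material – log-phase Cryptococcus neoformans yeast cells · Input – 5 × 10^6 yeast cells/mL · Medium – fresh YPD growth medium · Doses – single compound concentration per well · Timing – static 4 h at 37 °C with compound, 1 h detection · Detection – adenylate kinase release luminescence · Read-out – signal increase indicating cell lysis · Control set – Clomiphene as positive lysis control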
MLL AF4-AF9 inh: MLL-AF4/AF9 protein interaction inhibition; P42568; AlphaScreen, biotin-AF4 peptide binding to FLAG-AF9; inhibition, % at 10 µM; 350,000 compounds, 0.47% hits; AID 651704;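 active means every replicate reaching a set inhibition limit, whatever the replicate mean, cut at about 25% in these data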;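 further: 0% = plate neutral control median and 100% = total signal loss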
Target sequence (P42568 whole entry, looked up): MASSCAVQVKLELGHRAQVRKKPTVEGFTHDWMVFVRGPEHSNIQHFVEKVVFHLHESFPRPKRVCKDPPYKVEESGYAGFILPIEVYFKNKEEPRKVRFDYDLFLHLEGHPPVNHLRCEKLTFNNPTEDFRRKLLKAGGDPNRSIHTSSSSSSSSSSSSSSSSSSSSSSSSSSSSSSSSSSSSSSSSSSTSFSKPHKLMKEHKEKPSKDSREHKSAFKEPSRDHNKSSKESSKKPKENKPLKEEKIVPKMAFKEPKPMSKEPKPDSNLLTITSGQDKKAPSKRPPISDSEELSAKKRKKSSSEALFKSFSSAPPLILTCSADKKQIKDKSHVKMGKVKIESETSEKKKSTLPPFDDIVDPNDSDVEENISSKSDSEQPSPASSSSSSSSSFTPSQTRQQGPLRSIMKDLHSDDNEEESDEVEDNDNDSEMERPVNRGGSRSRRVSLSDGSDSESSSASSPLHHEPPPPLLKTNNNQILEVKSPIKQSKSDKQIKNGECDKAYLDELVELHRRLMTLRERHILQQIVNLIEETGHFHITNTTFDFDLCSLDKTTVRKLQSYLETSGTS
PfHsp90 set2: inhibits growth of yeast expressing Plasmodium falciparum Hsp90; inhibition, % at 9.4 µM; AID 504621; 310,000 compounds, 0.32% hits; S. cerevisiae expressing PfHsp90, BacTiter-Glo ATP, 48 h; yeast lacking PDR1 and PDR3 efflux regulators;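 active means every replicate shows inhibition above about 80%, whatever the replicate mean, limit read from the data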;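 further: 0% = DMSO neutral controls and 100% = 20 µM radicicol positive controls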
Numbers without * were called inactive; u = inconclusive; x = no result given; ! = not active in a repeat.

SMILES | Ecoli rRNA inh | S100A4 inh HTS | DENV2 CPE | Cneo AK release | MLL AF4-AF9 inh | PfHsp90 set2
C[C@H](CO)N1C[C@H](C)[C@H](CN(C)C(=O)Nc2ccc3c(c2)OCO3)Oc2ncc(-c3ccc(F)cc3)cc2C1=O | -2.2 | -2.2 | -6.4 | 90.8* | 4.4 | x
O=C1O[C@@H](c2ccccc2)[C@@H](c2ccccc2)N2[C@@H](c3ccc(O)cc3)[C@]3(C(=O)Nc4ccc(C#CC5=CCCCC5)cc43)[C@@H](C(=O)N3CCCCCCC3)[C@H]12 | x | -35.2 | 7.2 | 32.6 | 1.8 | x
O=C(C[C@H]1C[C@@H]2c3cc(NC(=O)NC4CCCCC4)ccc3O[C@@H]2[C@@H](CO)O1)NCCc1ccccc1 | 3.3 | 5.3 | 37.2* | -0.2 | -21.3 | x
O=C(c1cccc(F)c1)N1C[C@H]2[C@@H](c3ccccc31)[C@@H](CO)N2Cc1cocn1 | -0.3 | 0.3 | 18.5 | 99.8* | -2.3 | x
C[C@H](CO)N1C[C@H](C)[C@H](CN(C)C)Oc2ncc(C#CC3CC3)cc2C1=O | -1.7 | -8.8 | 101.5* | -4.6 | -1.5 | x
CO[C@H]1CN(C)C(=O)c2cc(NC(=O)C3CCCC3)ccc2OC[C@H](C)N(C(=O)CC2CC2)C[C@@H]1C | -1.1 | -8.7 | -3.2 | -0.1 | -0.1 | x
O=C1C=CC(=C(c2ccc(O)cc2)c2ccc(O)cc2)C=C1 | -50.3*! | 5.3 | -6.3 | 0.1 | 12.3 | 11.7
N#C[C@H]1[C@@H](c2ccc(C#Cc3ccccc3F)cc2)[C@@H](CO)N1C(=O)C1CCCC1 | -44.1 | 4.1 | 32.9* | x | 0.2 | x
COc1ccc(N2C(=O)N3[C@H](c4cccc(C)c4)[C@@H]4C(=O)N(Cc5ccccc5)C(=O)[C@@H]4[C@]3(Cc3ccccc3)C2=O)cc1 | 4.1 | -0.1 | 82.1* | x | -3.9 | x
CN(C)CCNS(=O)(=O)c1ccc(N2CCN(c3ccc(F)cc3)CC2)c([N+](=O)[O-])c1 | x | -4.6 | x | x | 27.6* | 15.2
CNC(=O)C[C@@H]1CC[C@@H]2[C@@H](COc3ccc(NC(=O)C(C)C)cc3C(=O)N2C)O1 | 0.8 | x | x | x | x | x
CCNC(=O)[C@H]1[C@H](CO)[C@H]2Cn3c(cccc3=O)[C@@H]1N2C(=O)C1CCC1 | 0.5 | 3.7 | 3.3 | 17.3 | 1.1 | x
C[C@H](O)C#Cc1cnc2c(c1)C(=O)N([C@H](C)CO)C[C@H](C)[C@@H](CN(C)C(=O)Cc1ccccn1)O2 | -1.4 | 10.0 | -8.9 | 2.5 | -4.1 | x
C/C=C/c1ccc2c(c1)O[C@H](CN(C)C(=O)COC)[C@@H](C)CN([C@@H](C)CO)S2(=O)=O | 0.4 | 3.2 | -3.5 | -8.7 | -6.9 | x
C[C@H]1CN([C@@H](C)CO)C(=O)c2cc(-c3cncnc3)cnc2O[C@H]1CN(C)C(=O)c1ccccc1F | -0.4 | -0.2 | u | 90.1* | 0.1 | x
C(=N\Nc1nc2ccccc2[nH]1)/c1cccc2cccnc12 | -53.3* | 2.5 | -10.4 | -2.4 | x | 10.1
C[C@@H]1CN([C@H](C)CO)C(=O)Cc2cc(NC(=O)Nc3ccc(C(F)(F)F)cc3)ccc2O[C@H]1CN(C)Cc1ccc(C(F)(F)F)cc1 | 3.5 | 0.1 | 6.4 | -0.9 | -1.7 | x
C[C@H](CO)N1C[C@H](C)[C@H](CN(C)S(=O)(=O)c2ccccc2)OCCCC[C@H](C)Oc2ccc(NC(=O)Nc3ccc(F)cc3)cc2C1=O | -1.4 | 6.0 | 21.7* | -1.5 | 0.2 | x
COc1ccc(CNc2ncnc3c2[nH]c2ccccc23)cc1 | -55.4* | -2.9 | -12.1 | -1.1 | -2.8 | x
C[C@H](CO)N1C[C@H](C)[C@H](CN(C)Cc2ccncc2)Oc2ccc(NS(=O)(=O)c3ccc(F)cc3)cc2C1=O | -1.8 | 2.2 | -7.4 | -2.9 | -0.7 | x
CN(C)C(=O)C[C@@H]1C=C[C@@H](NC(=O)NC2CCCCC2)[C@H](CO)O1 | -0.6 | 4.8 | 72.7* | 0.1 | -1.6 | x
Cc1ccc2nc3n(c(=O)c2c1)-c1cc(Cl)ccc1C(=O)NC3Cc1ccc(O)cc1 (configuration not stated) | -9.0 | 5.0 | x | x | 6.4 | x
COCc1cn(CC[C@H]2CC[C@@H](NC(=O)Nc3ccc(OC)cc3)[C@H](CO)O2)nn1 | 2.2 | 12.5 | -2.7 | 11.1 | -0.1 | x
C=CCn1c(COc2ccccc2)nc2ccccc21 | -27.4* | -2.9 | -2.3 | 5.4 | -1.2 | -7.7
CN(C)c1ccc(C#Cc2ccc3cc(CCCO)oc(=O)c3c2)cc1 | -23.2 | 1.8 | 77.6* | -1.3 | -14.4 | -2.1
SMILES | Ecoli rRNA inh | S100A4 inh HTS | DENV2 CPE | Cneo AK release | MLL AF4-AF9 inh | PfHsp90 set2
C[C@H]1CN([C@@H](C)CO)C(=O)c2cc(NC(=O)Cc3ccccc3)ccc2O[C@H]1CN(C)C(=O)NC1CCCCC1 | 1.5 | 2.0 | -7.3 | -2.2 | -1.6 | x
O=C(Nc1ccc(F)cc1)N1C[C@@H]2[C@H](c3ccccc31)[C@@H](CO)N2C(=O)c1ccccn1 | -0.1 | -4.8 | -4.0 | -13.6 | x | x
Cc1[nH]c2ccccc2c1/C=N/Nc1nc2ccccc2[nH]1 | -47.0* | 1.9 | -23.9 | -8.6 | 22.2 | 1.4
COc1ccccc1C(=O)COC(=O)CN1C(=O)NC2(CCCC2)C1=O | 9.0 | 93.2* | 7.5 | x | -0.5 | x
O=C(c1cccc(F)c1)N1CCCCN2[C@@H](CO)[C@H](c3ccc(/C=C/c4ccccc4)cc3)[C@@H]2C1 | -60.8 | -9.3 | -2.8 | -0.7 | 17.7 | x
COc1cccc(OC)c1C(=O)Nc1cc(Cl)ccc1N1CCOCC1 | x | x | x | -0.1 | x | 1.5
Cc1cccc(C)c1NC(=O)CN(C)CC(=O)Nc1ccccc1Oc1ccccc1 | -24.5 | 1.5 | 14.6 | x | 0.7 | -10.8
CC(C)CC#Cc1ccc2c(c1)O[C@H](CN(C)S(=O)(=O)c1cccc(F)c1)[C@H](C)CN([C@H](C)CO)S2(=O)=O | 4.9 | -3.6 | 22.4* | 0.8 | -2.4 | x
CCOc1ccc(-n2nc3c(Cl)nnc(C)c3c2C)cc1 | 0.4 | 1.5 | -10.1 | -0.6 | 58.1* | 10.3
CCOC(=O)C1NN=C(C(=O)c2ccccc2)C1c1ccccc1 (configuration not stated) | -14.7 | 0.7 | 16.8 | x | 6.9 | -3.3
CO[C@@H]1CN(C)C(=O)c2ccc(NS(=O)(=O)c3cccc(F)c3)cc2OC[C@H](C)N(C(=O)Cc2cccnc2)C[C@H]1C | -0.7 | 0.5 | -0.6 | x | 1.5 | x
COc1ccccc1-c1ccc2n(c1=O)C[C@@H]1[C@@H](CO)[C@H](C(=O)NC3CCC3)N(C(=O)NC(C)C)[C@H]21 | -2.8 | -4.1 | u | -0.3 | -1.4 | x
CN(C)C(CNC(=O)c1ccc([N+](=O)[O-])cc1Cl)c1ccco1 (configuration not stated) | 1.1 | 0.0 | 0.0 | -1.1 | 1.3 | -4.3
CC=Cc1ccc2n(c1=O)C[C@@H]1[C@@H](CO)[C@H](C(=O)N3CCCCC3)[C@H]2N1C(=O)C1CC1 (mixture of isomers) | 2.4 | -2.8 | -3.0 | -3.3 | -1.1 | x
O=C(c1cc(COc2ccc(F)cc2Cl)on1)N1CCc2ccccc2C1 | 7.7 | 2.7 | -10.3 | 4.6 | -2.5 | 7.0
Cc1nn(-c2nc3ccccc3[nH]2)c(=O)c2ccccc12 | 26.1 | -3.6 | x | x | -1.9 | 90.3*
Cc1ccc(-n2ccnc(SCC(=O)NC3CCCC3)c2=O)cc1Cl | 2.6 | -2.2 | -5.1 | -1.3 | -2.1 | -20.7
CCNC(=S)N(CCc1c(C)[nH]c2ccc(C)cc12)Cc1cccnc1 | -4.1 | -2.0 | 10.6 | 2.5 | 8.9 | -17.5

Assay outcomes (PubChem)
